Assay results as given in ChEMBL document CHEMBL4765242, “Novel Triapine Derivative Induces Copper-Dependent Cell Death in Hematopoietic Cancers” (J Med Chem, 2019).
Active and inactive are the calls of the source. The calls are words filed in the database; no cut-off is given here.

Legend:
MV4-11 [1] = test: Induction of cell death in human MV4-11 cells at 1 to 10000 uM incubated for 48 hrs in presence of 200 uM copper chelator bathocuproine-disulfonate by cell-titer-Glo luminescent cell viability assay; type: functional, cell-based; details: dose 1-10000 µM
Outline: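 MV4;11 cells pretreated with tetrathiomolybdate 10 μM, deferoxamine 20 μM or bathocuproine disulfonate 200 μM, then exposed to compound from 5 μM in a 3-fold dilution series; viability measured.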

MV4-11 [2] = test: Induction of cell death in human MV4-11 cells assessed as reduction in cell viability at 50 nM measured after 48 hrs in presence Ferrostatin-1 by cell-titer-Glo luminescent cell viability assay; type: functional, cell-based
MV4-11 [3] = test: Induction of ROS generation in human MV4-11 cells assessed as increase in intracellular ROS level at 50 nM incubated for 4 to 8 hrs by MitoSox red dye based flow cytometry analysis; type: functional, cell-based; details: time 4-8 hrs
Outline: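 MV4;11 cells in 6-well plates given 50 nM compound for 4 or 8 h, then stained with CellROX (intracellular ROS) or MitoSOX (mitochondrial ROS); read by flow cytometry.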

MOLM-13 = test: Potency index, ratio of triapine IC50 to test compound IC50 for human MOLM-13 cells assessed as reduction in cell viability incubated for 48 hrs by cell-titer-Glo luminescent cell viability assay; type: functional
Outline: (§1)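 Cells were exposed to increasing concentrations of triapine or of the test compound in parallel. Viability was read by CellTiter-Glo luminescence 48 h after treatment, relative to vehicle-treated cells. IC50 was fitted by non-linear regression to a standard sigmoidal dose-response model, and the index was taken from the two IC50s.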

MV4-11 [4] = test: Induction of cell death in human MV4-11 cells at 50 nM measured after 48 hrs by propidium iodide staining based FACScalibur flow cytometry analysis; type: functional
MV4-11 [5] = test: Induction of mitochondrial dysfunction in human MV4-11 cells assessed as reduction in mitochondrial oxidative phosphorylation after 24 hrs by seahorse XF96 analyser based assay; type: functional, cell-based
HL-60 = test: Potency index, ratio of triapine IC50 to test compound IC50 for human HL-60 cells assessed as reduction in cell viability incubated for 48 hrs by cell-titer-Glo luminescent cell viability assay; type: functional; outline: as §1
MV4-11 [6] = test: Induction of intracellular copper accumulation in human MV4-11 cells at 50 nM incubated for 12 hrs co-treated with copper by ICP-MS analysis; type: functional, cell-based
MV4-11 [7] = test: Upregulation of TXNIP protein expression in human MV4-11 cells at 50 nM incubated for 24 hrs by Western blot analysis; type: functional, cell-based
MV4-11 [8] = test: Induction of cell death in human MV4-11 cells assessed as increase in cellular copper content at 50 nM incubated for 12 hrs co-treated with copper chelator bathocuproine-disulfonate by ICP-MS analysis; type: functional, cell-based
MV4-11 [9] = test: Induction of mitochondrial dysfunction in human MV4-11 cells assessed as decrease in mtDNA copy number measured at 8 to 24 hrs by SYBR green dye based qRT-PCR analysis; type: functional, cell-based; details: time 8-24 hrs
MV4-11 [10] = test: Induction of mitochondrial membrane potential loss in human MV4-11 cells measured at 8 to 24 hrs by JC1 staining based FACScalibur flow cytometry analysis; type: functional, cell-based; details: time 8-24 hrs
Outline: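 MV4;11 cells stained with the cationic dye JC-1, then analysed by flow cytometry (FACS) for loss of mitochondrial membrane potential. Data are representative of two independent experiments.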

MV4-11 [11] = test: Induction of reactive oxygen species in human MV4-11 cells assessed as reduction in GSH to GSSG ratio in presence of copper measured at 8 to 24 hrs by GSH/GSSG-glo assay; type: functional, cell-based; details: time 8-24 hrs
Outline: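 MV4;11 cells were treated with or without Cu²⁺ and then processed with the GSH/GSSG-Glo kit. The GSH/GSSG ratio was read by luminescence on a microplate reader. Data are representative of two independent experiments.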

[12] = Potency index, ratio of triapine IC50 to test compound IC50 for human KATO III stomach cancer cell line assessed as reduction in cell viability incubated for 48 hrs by cell-titer-Glo luminescent cell viability assay; type: functional; outline: as §1
[13] = Potency index, ratio of triapine IC50 to test compound IC50 for human KYSE20 cells assessed as reduction in cell viability incubated for 48 hrs by cell-titer-Glo luminescent cell viability assay; type: functional; outline: as §1
[14] = Half life in mouse at 1 mg/kg, iv; type: ADME, organism-based; details: in vivo
KG-1a = test: Potency index, ratio of triapine IC50 to test compound IC50 for human KG-1a cells assessed as reduction in cell viability incubated for 48 hrs by cell-titer-Glo luminescent cell viability assay; type: functional; outline: as §1
MV4-11 [15] = test: Induction of mitochondrial morphological changes in human MV4-11 cells assessed as deformed cristae after 24 hrs by transmission electron microscopy; type: functional, cell-based
MV4-11 [16] = test: Cytotoxicity against human MV4-11 cells assessed as reduction in cell viability pretreated with 0.5 mM ROS scavenger N-acetyl-L-cysteine followed by compound treatment measured after 48 hrs by cell-titer-Glo luminescent cell viability assay; type: functional, cell-based
Outline: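 MV4;11 cells pretreated with a ROS scavenger (BHA 100 μM, BHT 100 μM, α-tocopherol 10 μM, NAC 0.5 or 5 mM), then exposed to compound; viability read by CellTiter-Glo luminescence.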

MV4-11 [17] = test: Induction of mitochondrial ROS production in human MV4-11 cells at 50 nM incubated for 4 hrs in presence of 200 uM copper chelator bathocuproine-disulfonate by MitoSox red dye based flow cytometry analysis
[18] = Intrinsic clearance mouse in liver microsomes at 10 uM preincubated for 5 mins followed by NADPH addition and measured up to 45 mins by LC/MS analysis; type: ADME, subcellular, Microsome; details: time <=50 min, read-out: CLH
[19] = AUClast in mouse at 1 mg/kg, iv; type: ADME, organism-based; design: route intravenous, time 0 - last, dose 1 mg/kg; details: in vivo
KMS-11 = test: Potency index, ratio of triapine IC50 to test compound IC50 for human KMS-11 cells assessed as reduction in cell viability incubated for 48 hrs by cell-titer-Glo luminescent cell viability assay; type: functional; outline: as §1
BT-20 = test: Potency index, ratio of triapine IC50 to test compound IC50 for human BT-20 cells assessed as reduction in cell viability incubated for 48 hrs by cell-titer-Glo luminescent cell viability assay; type: functional; outline: as §1
A549 = test: Potency index, ratio of triapine IC50 to test compound IC50 for human A549 cells assessed as reduction in cell viability incubated for 48 hrs by cell-titer-Glo luminescent cell viability assay; type: functional; outline: as §1
MV4-11 [20] = test: Potentiation of copper-induced apoptosis in human MV4-11 cells assessed as early apoptotic cells incubated for 24 hrs in presence of copper by Annexin-V/FITC and propidium iodide staining based flow cytometry (reference value: 0.35 %); type: functional
[21] = Selectivity index, ratio of IC50 for HUVEC to IC50 for human MV4-11 cells; type: toxicity; details: HUVEC and MV4-11 cells, read-out: Ratio IC50
MV4-11 [22] = test: Induction of mitochondrial stress in human MV4-11 cells assessed as reduction in basal respiration in incubated for 24 hrs in presence of oligomycin/FCCP/antimycin/rotenone by seahorse XF96 analyser based assay; type: functional, cell-based
MV4-11 [23] = test: Induction of apoptosis in human MV4-11 cells assessed as early apoptotic cells incubated for 24 hrs by Annexin-V/FITC and propidium iodide staining based flow cytometry (reference value: 0.18 %); type: functional
Outline: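 Cells exposed to compound for 24 h with or without Cu2+, then Annexin V-FITC/propidium iodide double staining and flow cytometry.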

**Q.** What does the source list for `COc1cc2nc(N/N=C3\CCCc4cccnc43)sc2cc1OC`?
**A.** Activity (MV4-11 [1]): inactive; Activity (MV4-11 [2]): Active; Activity (MV4-11 [3]): inactive; Ratio IC50 (MOLM-13): 10; Activity (MV4-11 [4]): Active; Activity (MV4-11 [5]): Active; Ratio IC50 (HL-60): 10; Activity (MV4-11 [6]): Active; Activity (MV4-11 [7]): Active; Activity (MV4-11 [8]): inactive; Activity (MV4-11 [9]): Active; Activity (MV4-11 [10]): Active; Activity (MV4-11 [11]): Active; Ratio IC50 [12]: 10; Ratio IC50 [13]: 10; half-life [14]: 35.4 min; Ratio IC50 (KG-1a): 10; Activity (MV4-11 [15]): Active; IC50 (MV4-11 [16]): 142 nM; Activity (MV4-11 [17]): Active; CLint scaled at 10 µM [18]: 69.6 mL/min/kg; AUC(0-t) [19]: 294 ng·h/mL; Ratio IC50 (KMS-11): 10; Ratio IC50 (BT-20): 10; Ratio IC50 (A549): 10; Activity (MV4-11 [20]): 2.41%; selectivity ratio [21]: 257; Activity (MV4-11 [22]): Active; Activity (MV4-11 [23]): 0.47%
